Data: ChEMBL document CHEMBL4414668, “Phallusialides A-E, Pyrrole-Derived Alkaloids Discovered from a Marine-Derived Micromonospora sp. Bacterium Using MS-Based Metabolomics Approaches” (2019)
Values after ≈ are worked out from the molar mass of the structure shown. Active and inactive are the calls of the source. The calls are words filed in the database; no cut-off is given here.

How the values were obtained:
Escherichia coli [1] = assay: Antibacterial activity against Escherichia coli ATCC 25922 at 256 ug/ml incubated for 18 hrs by dilution antimicrobial susceptibility test; format: functional, organism-based
Method in brief: (§1)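 Dilution susceptibility test for aerobic bacteria. Compounds in DMSO, serially diluted to 10 concentrations (0.5–256 μg/mL), tested in triplicate. Positive controls were vancomycin for MRSA ATCC 33591 and gentamicin for E. coli ATCC 25922. Each plate carried six untreated media controls. Incubation was 35 °C for 18 h. MIC was read as the lowest concentration with no visible bacterial growth.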

Staphylococcus aureus [2] = assay: Antibacterial activity against methicillin-resistant Staphylococcus aureus ATCC 33591 at 256 ug/ml incubated for 18 hrs by dilution antimicrobial susceptibility test
Escherichia coli [3] = assay: Antibacterial activity against Escherichia coli ATCC 25922 incubated for 18 hrs by dilution antimicrobial susceptibility test; format: functional; method in brief: as §1
Staphylococcus aureus [4] = assay: Antibacterial activity against methicillin-resistant Staphylococcus aureus ATCC 33591 incubated for 18 hrs by dilution antimicrobial susceptibility test; details: ATCC 33591, 18 h

**Q.** What does the source list for `C[C@@H]1O[C@@H](O)C[C@@](C)(N)[C@H]1O[C@H]1CC[C@H](OC(=O)c2ccc[nH]2)[C@@H](C)O1`?
**A.** Activity (Escherichia coli [1]): inactive; Activity (Staphylococcus aureus [2]): inactive

**Q.** With GENTAMICIN as the molecule, how does the MIC (Escherichia coli [3]) read?
**A.** 4 µg/mL

**Q.** `C[C@@H]1O[C@@H](O)C[C@@](C)(N)[C@H]1O[C@H]1CC[C@H](OC(=O)c2cc(Br)c[nH]2)[C@@H](C)O1` was tested. Which MIC (Escherichia coli [3]; ATCC 25922, 18 h) did it give?
**A.** 64 µg/mL (≈ 143 µM)

**Q.** And the MIC (Staphylococcus aureus [4])?
**A.** 32 µg/mL (≈ 71.5 µM)

**Q.** Which results are given for `C[C@@H]1O[C@@H](O)C[C@@](C)(N)[C@H]1O[C@H]1CC[C@H](OC(=O)c2cc(Cl)c[nH]2)[C@@H](C)O1`?
**A.** MIC (Escherichia coli [3]; ATCC 25922, 18 h): 64 µg/mL (≈ 159 µM); MIC (Staphylococcus aureus [4]): 32 µg/mL (≈ 79.4 µM)

**Q.** For `C[C@@H]1O[C@H](O[C@H]2CC[C@H](O)O[C@@H]2C)C[C@@](C)(N)[C@H]1O[C@H]1CC[C@H](OC(=O)c2cc(Cl)c[nH]2)[C@@H](C)O1`, which Activity (Escherichia coli [1]) is on record?
**A.** inactive

**Q.** And the Activity (Staphylococcus aureus [2])?
**A.** inactive

**Q.** Which Activity (Escherichia coli [1]) does the source give for `C[C@@H]1O[C@H](O)C[C@@](C)(NC(=O)CCC(=O)O)[C@H]1O[C@@H]1C[C@@](C)(N)[C@@H](O[C@H]2CC[C@H](OC(=O)c3cc(Cl)c[nH]3)[C@@H](C)O2)[C@H](C)O1` here?
**A.** inactive

**Q.** What about the Activity (Staphylococcus aureus [2]) of the same molecule?
**A.** inactive

**Q.** Which MIC (Staphylococcus aureus [4]) does the source give for `CN[C@H](CC(C)C)C(=O)N[C@H]1C(=O)N[C@@H](CC(N)=O)C(=O)N[C@H]2C(=O)N[C@H]3C(=O)N[C@H](C(=O)N[C@H](C(=O)O)c4cc(O)cc(O)c4-c4cc3ccc4O)[C@H](O)c3ccc(c(Cl)c3)Oc3cc2cc(c3O[C@@H]2O[C@H](CO)[C@@H](O)[C@H](O)[C@H]2O[C@H]2C[C@](C)(N)[C@H](O)[C@H](C)O2)Oc2ccc(cc2Cl)[C@H]1O` [VANCOMYCIN] here?
**A.** 0.25 µg/mL (≈ 0.173 µM)
